Measured values as given in article PMC2842983 (Journal of medicinal chemistry, 2010).
Entries after “also recorded” stand apart in the source; their conditions may differ.

Columns and labels:
[1] = biological target: T1, FGFR1 kinase (Homo sapiens, UniProt P11362); experiment: ALPHAScreen assay, inhibition of FGFR1 kinase; format: biochemical; conditions: na = not active in the assay
[2] = biological target: T1, FGFR1 kinase; conditions: cited from earlier work; for IC50: read-out: IC50 for FGFR1 kinase activity
[3] = test system: PDGFR; conditions: cited from earlier work
[4] = test system: insulin receptor (InsR); conditions: cited from earlier work
[5] = biological target: T2, EGFR (Homo sapiens, UniProt P00533); conditions: cited from earlier work
[6] = biological target: T2, EGFR; experiment: ALPHAScreen kinase assay, EGFR; format: biochemical
Method in brief: (§1)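 Recombinant kinase was sourced commercially. In the AlphaScreen format, kinase, biotinylated peptide, ATP and test compound were combined across 10 wells, typically spanning 0.01 µM to 250 µM compound. Phosphorylation ran for 30 minutes and was stopped with EDTA. Phosphopeptide was detected with anti-phosphotyrosine acceptor beads and streptavidin donor beads, and IC50 was derived from the concentration series.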

[7] = biological target: InsR (Homo sapiens, UniProt P06213); experiment: ALPHAScreen kinase assay, InsR; format: biochemical; conditions: kinase from Millipore, na = not active
Method in brief: as §1

[8] = test system: Src, InsR, EGFR, PDGFR, and several other kinases; conditions: cited from earlier work

T2 sequence (P00533 25-1210, species assumed): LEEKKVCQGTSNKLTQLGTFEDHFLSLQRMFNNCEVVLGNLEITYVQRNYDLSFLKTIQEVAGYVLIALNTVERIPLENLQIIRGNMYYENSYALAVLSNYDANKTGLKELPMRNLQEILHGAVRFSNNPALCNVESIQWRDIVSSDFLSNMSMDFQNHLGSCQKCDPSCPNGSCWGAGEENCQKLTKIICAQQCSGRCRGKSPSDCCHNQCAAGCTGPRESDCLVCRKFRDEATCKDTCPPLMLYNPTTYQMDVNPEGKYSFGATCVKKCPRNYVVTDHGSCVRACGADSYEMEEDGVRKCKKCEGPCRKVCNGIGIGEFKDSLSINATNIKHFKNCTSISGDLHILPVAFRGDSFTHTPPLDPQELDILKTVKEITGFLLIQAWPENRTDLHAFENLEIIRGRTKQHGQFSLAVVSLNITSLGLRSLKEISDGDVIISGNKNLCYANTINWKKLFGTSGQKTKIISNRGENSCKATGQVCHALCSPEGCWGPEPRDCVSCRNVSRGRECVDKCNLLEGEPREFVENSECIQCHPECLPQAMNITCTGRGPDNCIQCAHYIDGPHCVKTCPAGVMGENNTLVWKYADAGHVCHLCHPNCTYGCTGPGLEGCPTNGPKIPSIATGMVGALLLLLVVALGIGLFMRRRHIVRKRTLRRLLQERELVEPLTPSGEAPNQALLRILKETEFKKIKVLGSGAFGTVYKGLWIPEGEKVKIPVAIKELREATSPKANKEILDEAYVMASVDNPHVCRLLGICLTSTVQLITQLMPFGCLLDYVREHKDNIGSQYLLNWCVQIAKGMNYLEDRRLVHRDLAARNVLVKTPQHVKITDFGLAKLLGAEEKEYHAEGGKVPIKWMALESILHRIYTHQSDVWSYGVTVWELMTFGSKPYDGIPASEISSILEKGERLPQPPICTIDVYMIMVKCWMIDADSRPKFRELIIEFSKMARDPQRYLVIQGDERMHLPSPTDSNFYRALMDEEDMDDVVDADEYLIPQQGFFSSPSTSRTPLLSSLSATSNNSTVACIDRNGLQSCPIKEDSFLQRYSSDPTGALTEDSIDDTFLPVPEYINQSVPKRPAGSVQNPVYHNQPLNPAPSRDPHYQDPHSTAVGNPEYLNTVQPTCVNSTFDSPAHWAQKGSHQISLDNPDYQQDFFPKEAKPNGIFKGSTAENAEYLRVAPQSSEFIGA
T1 sequence (P11362 478-767 limits assumed): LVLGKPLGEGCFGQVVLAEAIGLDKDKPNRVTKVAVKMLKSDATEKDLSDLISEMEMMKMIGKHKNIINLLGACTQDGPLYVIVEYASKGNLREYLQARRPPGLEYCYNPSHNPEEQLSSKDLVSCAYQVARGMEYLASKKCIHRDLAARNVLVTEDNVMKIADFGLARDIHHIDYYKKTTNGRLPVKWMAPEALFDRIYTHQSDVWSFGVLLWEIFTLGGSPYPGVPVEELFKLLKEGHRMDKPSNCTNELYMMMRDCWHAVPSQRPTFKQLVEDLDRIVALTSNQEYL
Sequence of InsR (P06213 28-1382, species assumed): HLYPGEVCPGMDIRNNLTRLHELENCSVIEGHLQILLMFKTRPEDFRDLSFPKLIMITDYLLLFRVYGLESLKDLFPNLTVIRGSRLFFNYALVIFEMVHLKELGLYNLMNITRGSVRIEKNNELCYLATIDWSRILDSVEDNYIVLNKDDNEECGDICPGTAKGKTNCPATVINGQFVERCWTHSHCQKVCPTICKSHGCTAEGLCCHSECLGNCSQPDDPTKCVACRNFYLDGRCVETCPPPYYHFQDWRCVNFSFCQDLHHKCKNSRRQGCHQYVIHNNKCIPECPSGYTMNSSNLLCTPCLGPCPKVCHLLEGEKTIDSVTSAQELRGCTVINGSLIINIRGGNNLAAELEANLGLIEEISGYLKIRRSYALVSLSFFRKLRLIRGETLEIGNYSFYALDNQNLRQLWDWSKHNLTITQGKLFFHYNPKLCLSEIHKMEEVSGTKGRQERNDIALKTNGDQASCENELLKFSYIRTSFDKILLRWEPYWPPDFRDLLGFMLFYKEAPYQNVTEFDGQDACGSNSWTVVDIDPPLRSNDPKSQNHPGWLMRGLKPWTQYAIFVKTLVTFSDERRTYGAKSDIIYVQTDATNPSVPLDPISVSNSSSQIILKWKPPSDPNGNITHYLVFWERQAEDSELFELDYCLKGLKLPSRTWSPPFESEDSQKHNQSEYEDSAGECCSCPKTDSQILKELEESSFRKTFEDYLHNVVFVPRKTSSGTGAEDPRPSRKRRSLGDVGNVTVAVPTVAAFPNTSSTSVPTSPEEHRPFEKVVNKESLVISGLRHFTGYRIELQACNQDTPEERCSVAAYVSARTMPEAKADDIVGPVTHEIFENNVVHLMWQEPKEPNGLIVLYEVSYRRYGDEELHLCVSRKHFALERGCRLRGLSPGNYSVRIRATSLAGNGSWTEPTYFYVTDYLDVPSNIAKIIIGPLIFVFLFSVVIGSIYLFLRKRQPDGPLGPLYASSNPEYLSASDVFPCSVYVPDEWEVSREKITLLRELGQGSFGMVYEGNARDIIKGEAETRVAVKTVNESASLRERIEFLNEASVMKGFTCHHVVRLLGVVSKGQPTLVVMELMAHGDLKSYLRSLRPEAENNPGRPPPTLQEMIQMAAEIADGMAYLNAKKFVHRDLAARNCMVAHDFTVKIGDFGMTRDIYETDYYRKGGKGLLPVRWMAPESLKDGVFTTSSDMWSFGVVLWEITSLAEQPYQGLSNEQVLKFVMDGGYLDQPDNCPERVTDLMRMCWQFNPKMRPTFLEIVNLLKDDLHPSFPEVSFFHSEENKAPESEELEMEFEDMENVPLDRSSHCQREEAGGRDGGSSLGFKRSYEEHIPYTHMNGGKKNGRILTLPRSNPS

**Q.** For `CCOc1cc(/C=C2\NC(=S)NC2=O)ccc1OCCCOc1cc(C)cc(C)c1` [compound 29], which “IC50 for inhibition of FGFR1 kinase” value [1] is on record?
**A.** The value was “weak activity”.

**Q.** With `Cc1c[nH]c(/C=C2\C(=O)Nc3ccccc32)c1CCC(=O)O` [compound 2, SU5402] as the molecule, how does the IC50 [2] read?
**A.** Its IC50 is 10 to 20 µM.

**Q.** What about the “inhibition of PDGFR kinase activity” value [3] of the same molecule?
**A.** The value was “weak inhibitor”.

**Q.** And the “inhibition of InsR kinase activity” value [4]?
**A.** Its value is “does not inhibit”.

**Q.** And the “inhibition of EGFR kinase activity” value [5]?
**A.** The value was “does not inhibit”.

**Q.** With `COCc1cc(/C=C2\NC(=S)NC2=O)ccc1OCCCOc1cc(C)cc(C)c1` [compound 30] as the molecule, how does the “IC50 for inhibition of FGFR1 kinase” value [1] read?
**A.** Its value is “weak activity”.

**Q.** What does the source list for `O=CN1CCN(c2ccc(/C=C3\C(=O)Nc4ccccc43)cc2)CC1` [compound 1, SU4984]?
**A.** IC50 [2]: 10 to 20 µM; inhibition of PDGFR kinase activity [3]: inhibits; inhibition of InsR kinase activity [4]: inhibits; inhibition of EGFR kinase activity [5]: does not inhibit

**Q.** Which IC50 [6] does the source give for `COc1cc(-c2nc(=O)c3c([nH]2)sc2ccc(C)cc23)ccc1OCC(=O)O` [compound 40] here?
**A.** Its IC50 is 2 µM.

**Q.** What about the “IC50 InsR” value [7] of the same molecule?
**A.** Its value is “does not inhibit; also recorded: no inhibition”.

**Q.** Which “potency of FGFR1 inhibition” value [2] does the source give for `CCN(CC)CCCCNc1ncc2cc(-c3cc(OC)cc(OC)c3)c(NC(=O)NC(C)(C)C)nc2n1` [compound 3, PD173074] here?
**A.** Its value is “nanomolar potency”.

**Q.** And the “IC50 for other kinases relative to FGFR1” value [8]?
**A.** Its value is no less than 1000 fold.

**Q.** For `COc1cc(-c2nc(=O)c3c([nH]2)sc2cc(C(F)(F)F)ccc23)ccc1OCC(=O)O` [compound 39], which “IC50 for inhibition of FGFR1 kinase” value [1] is on record?
**A.** The value was “eliminated activity”.

**Q.** Which “IC50 for inhibition of FGFR1 kinase” value [1] does the source give for `COc1ccc(-c2nc(=O)c3c4c(sc3[nH]2)CC(C)CC4)cc1OC` (centres unmarked) [compound 35] here?
**A.** The value was “do not inhibit”.

**Q.** With `COc1cccc(-c2nc(=O)c3c4c(sc3[nH]2)CC(C)CC4)c1` (centres unmarked) [compound 36] as the molecule, how does the “IC50 for inhibition of FGFR1 kinase” value [1] read?
**A.** Its value is “do not inhibit”.
